Source: ChEMBL document CHEMBL4346701, “Synthesis and biological evaluation of tryptophan-derived rhodanine derivatives as PTP1B inhibitors and anti-bacterial agents” (Eur J Med Chem, 2019)
Converted amounts (≈) assume the structure as drawn.

Tests used:
Staphylococcus aureus [1] = experiment: Antibacterial activity against Staphylococcus aureus KCTC503 assessed as reduction in bacterial cell growth incubated for 24 hrs by ELISA; type: functional; conditions: KCTC503, 24 h
Procedure, shortened: (§1)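 MICs determined by serial dilution in 96-well microtiter plates. The strain panel included Gram-positive S. aureus strains and multidrug-resistant clinical isolates. Gatifloxacin, moxifloxacin, norfloxacin and oxacillin served as antibacterial positive controls.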

Candida albicans = experiment: Antifungal activity against Candida albicans 7535 assessed as reduction in bacterial cell growth incubated for 24 hrs by ELISA; type: functional; conditions: Candida albicans, 7535, 24 h
Procedure, shortened: (§2)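 MIC determined by serial dilution in 96-well microtiter plates. Strains used were E. coli 1924 and P. aeruginosa 2742 (Gram-negative), S. mutans 3289 (Gram-positive) and the fungus C. albicans 7535. Gatifloxacin, moxifloxacin, norfloxacin and oxacillin served as antibacterial reference agents, and fluconazole as the antifungal reference.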

Staphylococcus aureus [2] = experiment: Antibacterial activity against Staphylococcus aureus KCTC209 assessed as reduction in bacterial cell growth incubated for 24 hrs by ELISA; type: functional; conditions: KCTC209, 24 h; procedure, shortened: as §1
Escherichia coli = experiment: Antibacterial activity against Escherichia coli 1924 assessed as reduction in bacterial cell growth incubated for 24 hrs by ELISA; type: functional; conditions: Escherichia coli, 1924, 24 h; procedure, shortened: as §2
Staphylococcus aureus [3] = experiment: Antibacterial activity against Quinolone-resistant Staphylococcus aureus CCARM 3505 assessed as reduction in bacterial cell growth incubated for 24 hrs by ELISA; type: functional; conditions: CCARM 3505, 24 h; procedure, shortened: as §1
Staphylococcus aureus [4] = experiment: Antibacterial activity against Methicillin-resistant Staphylococcus aureus CCARM 3167 assessed as reduction in bacterial cell growth incubated for 24 hrs by ELISA; type: functional; conditions: CCARM 3167, 24 h; procedure, shortened: as §1
Streptococcus mutans = experiment: Antibacterial activity against Streptococcus mutans KCTC3289 assessed as reduction in bacterial cell growth incubated for 24 hrs by ELISA; type: functional; conditions: KCTC3289, 24 h; procedure, shortened: as §2
[5] = target: T1, Tyrosine-protein phosphatase non-receptor type 1 (Homo sapiens, UniProt P18031); experiment: Inhibition of human recombinant GST-tagged PTP1B expressed in Escherichia coli BL21 (DE3) using pNPP as substrate measured for 2 mins by colorimetric analysis
T1 sequence (P18031 whole entry): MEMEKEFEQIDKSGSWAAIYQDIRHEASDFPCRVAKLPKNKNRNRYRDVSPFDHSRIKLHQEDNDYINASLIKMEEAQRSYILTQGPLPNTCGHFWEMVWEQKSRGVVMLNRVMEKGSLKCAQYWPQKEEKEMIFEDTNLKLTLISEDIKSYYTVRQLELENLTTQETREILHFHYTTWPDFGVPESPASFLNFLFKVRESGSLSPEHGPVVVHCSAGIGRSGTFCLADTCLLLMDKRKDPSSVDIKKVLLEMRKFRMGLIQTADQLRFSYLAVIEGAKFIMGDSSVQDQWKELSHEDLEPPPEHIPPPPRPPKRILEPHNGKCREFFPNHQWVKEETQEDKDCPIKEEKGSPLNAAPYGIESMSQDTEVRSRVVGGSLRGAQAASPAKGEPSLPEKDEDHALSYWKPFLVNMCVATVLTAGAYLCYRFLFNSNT

Staphylococcus aureus [6] = experiment: Antibacterial activity against Quinolone-resistant Staphylococcus aureus CCARM 3519 assessed as reduction in bacterial cell growth incubated for 24 hrs by ELISA; type: functional; conditions: CCARM 3519, 24 h; procedure, shortened: as §1
Staphylococcus aureus [7] = experiment: Antibacterial activity against Methicillin-resistant Staphylococcus aureus CCARM 3506 assessed as reduction in bacterial cell growth incubated for 24 hrs by ELISA; type: functional; conditions: CCARM 3506, 24 h; procedure, shortened: as §1
Staphylococcus aureus [8] = experiment: Antibacterial activity against Staphylococcus aureus RN4220 assessed as reduction in bacterial cell growth incubated for 24 hrs by ELISA; type: functional; conditions: RN4220, 24 h; procedure, shortened: as §1
Pseudomonas aeruginosa = experiment: Antibacterial activity against Pseudomonas aeruginosa 2742 assessed as reduction in bacterial cell growth incubated for 24 hrs by ELISA; type: functional; conditions: Pseudomonas aeruginosa, 2742, 24 h; procedure, shortened: as §2

COc1cc(/C=C2\SC(=S)N(C(Cc3c[nH]c4ccccc34)C(=O)O)C2=O)ccc1OCc1ccc(C)cc1 (stereo not drawn)
MIC (Staphylococcus aureus [1]): 4 µg/mL (≈ 7.16 µM)
MIC (Candida albicans): > 64 µg/mL
MIC (Staphylococcus aureus [2]): 2 µg/mL (≈ 3.58 µM)
MIC (Escherichia coli): 2 µg/mL (≈ 3.58 µM)
MIC (Staphylococcus aureus [3]): 2 µg/mL (≈ 3.58 µM)
MIC (Staphylococcus aureus [4]): 4 µg/mL (≈ 7.16 µM)
MIC (Streptococcus mutans): 2 µg/mL (≈ 3.58 µM)
IC50 [5]: 3600 nM
MIC (Staphylococcus aureus [6]): 8 µg/mL (≈ 14.3 µM)
MIC (Staphylococcus aureus [7]): 2 µg/mL (≈ 3.58 µM)
MIC (Staphylococcus aureus [8]): 2 µg/mL (≈ 3.58 µM)
MIC (Pseudomonas aeruginosa): > 64 µg/mL

O=C(O)CN1C(=O)/C(=C/c2ccc3cc(OCc4ccc(F)cc4)ccc3c2)SC1=S
MIC (Staphylococcus aureus [1]): 4 µg/mL (≈ 8.82 µM)
MIC (Candida albicans): > 64 µg/mL
MIC (Escherichia coli): > 64 µg/mL
MIC (Staphylococcus aureus [3]): 4 µg/mL (≈ 8.82 µM)
MIC (Staphylococcus aureus [4]): 4 µg/mL (≈ 8.82 µM)
MIC (Staphylococcus aureus [6]): 4 µg/mL (≈ 8.82 µM)
MIC (Staphylococcus aureus [7]): 2 µg/mL (≈ 4.41 µM)
MIC (Staphylococcus aureus [8]): 4 µg/mL (≈ 8.82 µM)
MIC (Pseudomonas aeruginosa): > 64 µg/mL

COc1ccccc1COc1ccc2cc(/C=C3\SC(=S)N(C(Cc4c[nH]c5ccccc45)C(=O)O)C3=O)ccc2c1 (stereo not drawn)
MIC (Candida albicans): > 64 µg/mL
MIC (Escherichia coli): 16 µg/mL (≈ 26.9 µM)
MIC (Staphylococcus aureus [3]): 8 µg/mL (≈ 13.5 µM)
MIC (Staphylococcus aureus [4]): 8 µg/mL (≈ 13.5 µM)
MIC (Streptococcus mutans): 8 µg/mL (≈ 13.5 µM)
IC50 [5]: 1530 nM
MIC (Staphylococcus aureus [6]): 8 µg/mL (≈ 13.5 µM)
MIC (Staphylococcus aureus [7]): 8 µg/mL (≈ 13.5 µM)
MIC (Staphylococcus aureus [8]): 8 µg/mL (≈ 13.5 µM)
MIC (Pseudomonas aeruginosa): > 64 µg/mL

COc1cc(/C=C2\SC(=S)N(C(Cc3c[nH]c4ccccc34)C(=O)O)C2=O)ccc1OCc1ccc(Cl)cc1 (stereo not drawn)
MIC (Staphylococcus aureus [1]): 4 µg/mL (≈ 6.91 µM)
MIC (Candida albicans): > 64 µg/mL
MIC (Staphylococcus aureus [2]): 4 µg/mL (≈ 6.91 µM)
MIC (Escherichia coli): 4 µg/mL (≈ 6.91 µM)
MIC (Staphylococcus aureus [3]): 4 µg/mL (≈ 6.91 µM)
MIC (Staphylococcus aureus [4]): 4 µg/mL (≈ 6.91 µM)
MIC (Streptococcus mutans): 4 µg/mL (≈ 6.91 µM)
IC50 [5]: 4360 nM
MIC (Staphylococcus aureus [6]): 4 µg/mL (≈ 6.91 µM)
MIC (Staphylococcus aureus [7]): 4 µg/mL (≈ 6.91 µM)
MIC (Staphylococcus aureus [8]): 2 µg/mL (≈ 3.45 µM)
MIC (Pseudomonas aeruginosa): > 64 µg/mL

O=C(O)C(Cc1c[nH]c2ccccc12)N1C(=O)/C(=C/c2cccc(OCc3ccc(Br)cc3)c2)SC1=S (stereo not drawn)
MIC (Staphylococcus aureus [1]): 4 µg/mL (≈ 6.74 µM)
MIC (Candida albicans): > 64 µg/mL
MIC (Staphylococcus aureus [2]): 4 µg/mL (≈ 6.74 µM)
MIC (Escherichia coli): 8 µg/mL (≈ 13.5 µM)
MIC (Staphylococcus aureus [3]): 8 µg/mL (≈ 13.5 µM)
MIC (Staphylococcus aureus [4]): 8 µg/mL (≈ 13.5 µM)
MIC (Streptococcus mutans): 4 µg/mL (≈ 6.74 µM)
IC50 [5]: 2700 nM
MIC (Staphylococcus aureus [6]): 4 µg/mL (≈ 6.74 µM)
MIC (Staphylococcus aureus [7]): 8 µg/mL (≈ 13.5 µM)
MIC (Staphylococcus aureus [8]): 2 µg/mL (≈ 3.37 µM)
MIC (Pseudomonas aeruginosa): > 64 µg/mL

Cc1onc(-c2ccccc2)c1C(=O)N[C@@H]1C(=O)N2[C@@H]1SC(C)(C)[C@@H]2C(=O)O [OXACILLIN]
MIC (Staphylococcus aureus [3]): 1 µg/mL (≈ 2.49 µM)
MIC (Staphylococcus aureus [4]): > 64 µg/mL
MIC (Staphylococcus aureus [6]): 1 µg/mL (≈ 2.49 µM)
MIC (Staphylococcus aureus [7]): > 64 µg/mL

O=C(O)C(Cc1c[nH]c2ccccc12)N1C(=O)/C(=C/c2ccc(OCc3ccc(Cl)cc3)cc2)SC1=S (stereo not drawn)
MIC (Staphylococcus aureus [1]): 4 µg/mL (≈ 7.29 µM)
MIC (Candida albicans): > 64 µg/mL
MIC (Staphylococcus aureus [2]): 4 µg/mL (≈ 7.29 µM)
MIC (Escherichia coli): 4 µg/mL (≈ 7.29 µM)
MIC (Staphylococcus aureus [3]): 4 µg/mL (≈ 7.29 µM)
MIC (Staphylococcus aureus [4]): 4 µg/mL (≈ 7.29 µM)
MIC (Streptococcus mutans): 2 µg/mL (≈ 3.64 µM)
IC50 [5]: 2440 nM
MIC (Staphylococcus aureus [6]): 4 µg/mL (≈ 7.29 µM)
MIC (Staphylococcus aureus [7]): 4 µg/mL (≈ 7.29 µM)
MIC (Staphylococcus aureus [8]): 2 µg/mL (≈ 3.64 µM)
MIC (Pseudomonas aeruginosa): > 64 µg/mL

O=C(O)C(Cc1c[nH]c2ccccc12)N1C(=O)/C(=C/c2ccc3cc(OCc4ccccc4Cl)ccc3c2)SC1=S (stereo not drawn)
MIC (Candida albicans): > 64 µg/mL
MIC (Escherichia coli): 4 µg/mL (≈ 6.68 µM)
MIC (Staphylococcus aureus [3]): 4 µg/mL (≈ 6.68 µM)
MIC (Staphylococcus aureus [4]): 2 µg/mL (≈ 3.34 µM)
MIC (Streptococcus mutans): 2 µg/mL (≈ 3.34 µM)
IC50 [5]: 800 nM
MIC (Staphylococcus aureus [6]): 4 µg/mL (≈ 6.68 µM)
MIC (Staphylococcus aureus [7]): 4 µg/mL (≈ 6.68 µM)
MIC (Staphylococcus aureus [8]): 4 µg/mL (≈ 6.68 µM)
MIC (Pseudomonas aeruginosa): > 64 µg/mL

O=C(O)C(Cc1c[nH]c2ccccc12)N1C(=O)/C(=C/c2ccc3cc(OCc4ccccc4)ccc3c2)SC1=S (stereo not drawn)
MIC (Candida albicans): > 64 µg/mL
MIC (Escherichia coli): 8 µg/mL (≈ 14.2 µM)
MIC (Staphylococcus aureus [3]): 4 µg/mL (≈ 7.08 µM)
MIC (Staphylococcus aureus [4]): 8 µg/mL (≈ 14.2 µM)
MIC (Streptococcus mutans): 8 µg/mL (≈ 14.2 µM)
IC50 [5]: 820 nM
MIC (Staphylococcus aureus [6]): 8 µg/mL (≈ 14.2 µM)
MIC (Staphylococcus aureus [7]): 8 µg/mL (≈ 14.2 µM)
MIC (Staphylococcus aureus [8]): 8 µg/mL (≈ 14.2 µM)
MIC (Pseudomonas aeruginosa): > 64 µg/mL

COc1c(N2CCNC(C)C2)c(F)cc2c(=O)c(C(=O)O)cn(C3CC3)c12 (stereo not drawn) [GATIFLOXACIN]
MIC (Staphylococcus aureus [1]): 4 µg/mL (≈ 10.7 µM)
MIC (Staphylococcus aureus [2]): 2 µg/mL (≈ 5.33 µM)
MIC (Escherichia coli): 2 µg/mL (≈ 5.33 µM)
MIC (Staphylococcus aureus [3]): 8 µg/mL (≈ 21.3 µM)
MIC (Staphylococcus aureus [4]): 2 µg/mL (≈ 5.33 µM)
MIC (Streptococcus mutans): 0.25 µg/mL (≈ 0.666 µM)
MIC (Staphylococcus aureus [6]): 4 µg/mL (≈ 10.7 µM)
MIC (Staphylococcus aureus [7]): 2 µg/mL (≈ 5.33 µM)
MIC (Staphylococcus aureus [8]): 0.25 µg/mL (≈ 0.666 µM)
MIC (Pseudomonas aeruginosa): 1 µg/mL (≈ 2.66 µM)

O=C(O)C(Cc1c[nH]c2ccccc12)N1C(=O)/C(=C/c2ccc(OCc3ccccc3)cc2)SC1=S (stereo not drawn)
MIC (Staphylococcus aureus [1]): 8 µg/mL (≈ 15.5 µM)
MIC (Candida albicans): > 64 µg/mL
MIC (Staphylococcus aureus [2]): 8 µg/mL (≈ 15.5 µM)
MIC (Escherichia coli): 8 µg/mL (≈ 15.5 µM)
MIC (Staphylococcus aureus [3]): 8 µg/mL (≈ 15.5 µM)
MIC (Staphylococcus aureus [4]): 8 µg/mL (≈ 15.5 µM)
MIC (Streptococcus mutans): 4 µg/mL (≈ 7.77 µM)
IC50 [5]: 5520 nM
MIC (Staphylococcus aureus [6]): 8 µg/mL (≈ 15.5 µM)
MIC (Staphylococcus aureus [7]): 8 µg/mL (≈ 15.5 µM)
MIC (Staphylococcus aureus [8]): 4 µg/mL (≈ 7.77 µM)
MIC (Pseudomonas aeruginosa): > 64 µg/mL
